Results on 25 molecules are retold here after ChEMBL document CHEMBL1123831, “17-Heteroaroyl esters of corticosteroids. 2. 11 beta-Hydroxy series” (1987).

The species named for assay [1] is Mus musculus. In words: Anti-inflammatory potency was measured in mice at 5 hours by modification of the Tonelli croton oil ear assay. The format is functional. In outline:
(§1)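 Topical dosing in mice. Compounds at 10^-4% to 10^-6% (w/v) were dissolved in 0.6–0.7% croton oil, in a vehicle of pyridine/water/diethyl ether 20:5:74 (v/v). 10 µL was applied to the inner aspect of both pinnae daily for 5 days. Animals were killed 5 h after the last dose, and 6-mm ear punch biopsies were weighed. Potency was calculated relative to betamethasone 17-valerate from the mean left-plus-right ear punch weights.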

Assay [2] is filed under the species Mus musculus. In words: Anti-inflammatory potency was measured in mice by modification of the croton oil ear assay. On the set-up: reference not given here.
The species named for assay [3] is Mus musculus. As to the kind of experiment: Anti-inflammatory potency was measured in mice at 5 hours by modification of the croton oil ear assay. The format is functional. The essentials: as §1

With `C[C@@H]1C[C@H]2[C@@H]3CCC4=CC(=O)C=C[C@]4(C)[C@@]3(Cl)[C@@H](O)C[C@]2(C)[C@@]1(OC(=O)c1ccco1)C(=O)CF`, the Potency in the assay listed under Mus musculus [1] came to 1.4; in the assay listed under Mus musculus [2], 4.4.

As to `CC(=O)OCC(=O)[C@@]1(OC(=O)c2cccs2)[C@H](C)CC2C3CCC4=CC(=O)C=CC4(C)[C@@]3(F)C(O)CC21C` (stereo partly drawn), the Potency in the assay filed under Mus musculus [1] turned out to be 1.6; in the assay listed under Mus musculus [2], 2.9.

Regarding `CC(=O)OCC(=O)[C@@]1(OC(=O)c2ccc(C)s2)[C@H](C)CC2C3CCC4=CC(=O)C=CC4(C)[C@@]3(F)C(O)CC21C` (stereo partly drawn), the Potency is recorded as 2.4 in the assay listed under Mus musculus [1] and 1.7 in the assay listed under Mus musculus [2].

As for `CCC(=O)OCC(=O)[C@@]1(OC(=O)c2ccco2)[C@H](C)CC2C3CCC4=CC(=O)C=CC4(C)[C@@]3(F)C(O)CC21C` (stereo partly drawn), the results for the Potency in the assay filed under Mus musculus [1] and in the assay filed under Mus musculus [2] were 2.1 and 6.8, respectively.

For the molecule `COCC(=O)OCC(=O)[C@@]1(OC(=O)c2ccco2)[C@H](C)CC2C3CCC4=CC(=O)C=CC4(C)[C@@]3(F)C(O)CC21C` (stereo partly drawn), the results for the Potency in the assay listed under Mus musculus [1] and in the assay listed under Mus musculus [2] were 0.8 and 3.2, respectively.

`COCC(=O)OCC(=O)[C@@]1(OC(=O)c2ccco2)[C@H](C)CC2C3CCC4=CC(=O)C=CC4(C)[C@@]3(Cl)C(O)CC21C` (stereo partly drawn) had a Potency in the assay filed under Mus musculus [2] of 4.3.

For `CC(=O)OCC(=O)[C@@]1(OC(=O)c2ccoc2)[C@H](C)CC2C3CCC4=CC(=O)C=CC4(C)[C@@]3(F)C(O)CC21C` (stereo partly drawn), the Potency in the assay listed under Mus musculus [1] is 2.9; in the assay filed under Mus musculus [2], 3.2.

As to `C[C@@H]1CC2C3CCC4=CC(=O)C=CC4(C)[C@@]3(Cl)C(O)CC2(C)[C@@]1(OC(=O)c1ccco1)C(=O)CCl` (stereo partly drawn), the Potency in the assay filed under Mus musculus [1] was found to be 1; in the assay listed under Mus musculus [2] it was 6.1.

With `CC(=O)OCC(=O)[C@@]1(OC(=O)c2ccco2)[C@H](C)CC2C3CCC4=CC(=O)C=CC4(C)[C@@]3(F)C(O)CC21C` (stereo partly drawn), the figures for the Potency in the assay listed under Mus musculus [1] and in the assay listed under Mus musculus [2] were 1.7 and 2.2, respectively.

With `C[C@H]1CC2C3CCC4=CC(=O)C=CC4(C)[C@@]3(F)C(O)CC2(C)[C@@]1(OC(=O)c1ccco1)C(=O)CCl` (stereo partly drawn), the Potency in the assay filed under Mus musculus [1] came to 0.6; in the assay listed under Mus musculus [2], 0.9.

As for `C=C1CC2C3CCC4=CC(=O)C=CC4(C)C3(Cl)C(O)CC2(C)[C@@]1(OC(=O)c1ccco1)C(=O)COC(C)=O` (stereo partly drawn), the Potency was determined as 2.2 in the assay listed under Mus musculus [3] and 2.3 in the assay listed under Mus musculus [1].

For `CC(=O)OCC(=O)[C@@]1(OC(=O)c2ccco2)[C@H](C)CC2C3CCC4=CC(=O)C=CC4(C)[C@@]3(Cl)C(O)CC21C` (stereo partly drawn), the Potency in the assay filed under Mus musculus [1] was found to be 1.7; in the assay filed under Mus musculus [2], 4.4.

Turning to `C[C@@H]1CC2C3C[C@H](F)C4=CC(=O)C=CC4(C)[C@@]3(Cl)C(O)CC2(C)[C@@]1(OC(=O)c1ccco1)C(=O)CCl` (stereo partly drawn), the Potency in the assay listed under Mus musculus [1] is 1.1; in the assay filed under Mus musculus [2] it was 5.1.

Take `CC(=O)OCC(=O)[C@@]1(OC(=O)c2ccco2)CCC2C3CCC4=CC(=O)C=CC4(C)C3C(O)CC21C` (stereo partly drawn): the results for the Potency in the assay listed under Mus musculus [1] and in the assay listed under Mus musculus [2] were 1.3 and 0.9, respectively.

For the molecule `C=C1CC2C3CCC4=CC(=O)C=CC4(C)[C@@]3(F)C(O)CC2(C)[C@@]1(OC(=O)c1ccco1)C(=O)COC(C)=O` (stereo partly drawn), the figures for the Potency in the assay listed under Mus musculus [1] and in the assay filed under Mus musculus [2] were 0.5 and 1.1, respectively.

On to `C[C@@H]1CC2C3CCC4=CC(=O)C=CC4(C)[C@@]3(F)C(O)CC2(C)[C@@]1(OC(=O)c1ccoc1)C(=O)CCl` (stereo partly drawn), for which the figures for the Potency in the assay filed under Mus musculus [1] and in the assay listed under Mus musculus [2] were 1 and 1.2, respectively.

For `C=C1CC2C3CCC4=CC(=O)C=CC4(C)C3C(O)CC2(C)[C@@]1(OC(=O)c1ccco1)C(=O)COC(C)=O` (stereo partly drawn), the Potency in the assay filed under Mus musculus [1] amounted to 2.7; in the assay listed under Mus musculus [2], 1.2.

In the case of `CC(=O)OCC(=O)[C@@]1(OC(=O)c2ccco2)[C@@H](C)CC2C3CCC4=CC(=O)C=CC4(C)[C@@]3(F)C(O)CC21C` (stereo partly drawn), the Potency in the assay filed under Mus musculus [1] was found to be 0.5; in the assay listed under Mus musculus [2], 0.2.

Regarding `CC(=O)OCC(=O)[C@@]1(OC(=O)c2ccco2)[C@H](C)CC2C3C[C@H](F)C4=CC(=O)C=CC4(C)C3C(O)CC21C` (stereo partly drawn), the values for the Potency in the assay filed under Mus musculus [1] and in the assay filed under Mus musculus [2] were 2.7 and 2.1, respectively.

Take `CCC(=O)OCC(=O)[C@@]1(OC(=O)c2ccco2)[C@H](C)CC2C3CCC4=CC(=O)C=CC4(C)C3C(O)CC21C` (stereo partly drawn): the Potency in the assay listed under Mus musculus [1] was found to be 1.1; in the assay listed under Mus musculus [2], 1.5.

Take `C[C@H]1CC2C3CCC4=CC(=O)C=CC4(C)[C@@]3(F)C(O)CC2(C)[C@@]1(OC(=O)c1cccs1)C(=O)CCl` (stereo partly drawn): the Potency in the assay listed under Mus musculus [1] is 1.3; in the assay filed under Mus musculus [2] it was 2.6.

Take `CCCC(=O)OCC(=O)[C@@]1(OC(=O)c2ccco2)[C@H](C)CC2C3CCC4=CC(=O)C=CC4(C)[C@@]3(F)C(O)CC21C` (stereo partly drawn): in the assay filed under Mus musculus [1], the Potency was 1.1.

`C[C@@H]1CC2C3CCC4=CC(=O)C=CC4(C)[C@@]3(Cl)C(O)CC2(C)[C@@]1(OC(=O)c1cccs1)C(=O)CCl` (stereo partly drawn): the values for the Potency in the assay filed under Mus musculus [1] and in the assay filed under Mus musculus [2] were 1.2 and 4.5, respectively.

Regarding `C[C@@H]1CC2C3CCC4=CC(=O)C=CC4(C)[C@@]3(F)C(O)CC2(C)[C@@]1(OC(=O)c1ccco1)C(=O)CCl` (stereo partly drawn), the Potency amounted to 1.6 in the assay filed under Mus musculus [1] and 2.3 in the assay filed under Mus musculus [2].

With `CCCCC(=O)O[C@]1(C(=O)CO)[C@@H](C)C[C@H]2[C@@H]3CCC4=CC(=O)C=C[C@]4(C)[C@@]3(F)[C@@H](O)C[C@@]21C` [BETAMETHASONE VALERATE], the Potency in the assay filed under Mus musculus [1] and in the assay listed under Mus musculus [2] was 1 throughout.
